Data: publication PMC5684856 (Pharmacology Research & Perspectives, 2017)
“Also recorded” adds a separate entry of the source. Values belong to the compound of their own block, whether it stands above or below them.

How the values were obtained:
Sprague-Dawley rats [1] = assay: Effects on fasting glucose levels in Sprague-Dawley rats; type: in vivo, rat; conditions: fasted Sprague-Dawley rats
rat primary islets = assay: Glucose-dependent insulin secretion in rat islets; type: cell-based, Sprague-Dawley rats; conditions: 1 h
GPR40/FFAR1 = GPR40/FFAR1 (Mus musculus, UniProt Q76JU9); type: cell-based
In short: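 CHO-DXB11 cells stably expressing mouse GPR40/FFAR1 were assayed for intracellular Ca2+ increases (FLIPR calcium dye, fluorescence imaging plate reader) in the presence of 10% FBS and 0.5% BSA. Triplicate determinations; means + SD.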

[2] = system: mouse insulinoma MIN6 cells; assay: Caspase 3/7 activity in MIN6 cells; type: cell-based; conditions: 72-h exposure
In short: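 MIN6 mouse insulinoma cells were grown in DMEM with 10% heat-inactivated FBS, penicillin/streptomycin and 0.0005% 2-mercaptoethanol. Cells were exposed to test compound or palmitic acid for 72 h in 10% FBS plus 0.5% BSA. Caspase-3/7 activity was read with a homogeneous fluorogenic caspase-3/7 kit. Triplicate determinations; means + SD.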

[3] = system: healthy volunteers and T2DM patients; conditions: cited from earlier work
[4] = ref Tsujihata et al. 2011; Ito et al. 2013; cited from earlier work
human GPR120/FFAR4 = target: T1, human GPR120/FFAR4 (Homo sapiens, UniProt Q5NUL3); assay: Intracellular calcium assay; type: cell-based
T1 sequence (Q5NUL3 1-361): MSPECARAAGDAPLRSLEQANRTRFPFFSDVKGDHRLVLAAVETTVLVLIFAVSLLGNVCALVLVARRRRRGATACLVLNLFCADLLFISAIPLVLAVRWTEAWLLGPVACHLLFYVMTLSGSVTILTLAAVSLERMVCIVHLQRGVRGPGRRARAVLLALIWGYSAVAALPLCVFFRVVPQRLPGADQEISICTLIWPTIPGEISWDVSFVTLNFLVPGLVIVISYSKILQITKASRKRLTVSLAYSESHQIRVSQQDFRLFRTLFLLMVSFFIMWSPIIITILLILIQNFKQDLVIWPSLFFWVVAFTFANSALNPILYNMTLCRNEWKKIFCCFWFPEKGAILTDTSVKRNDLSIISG
In short: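 CHO-DXB11 cells were stably transfected with human GPR120/FFAR4 and grown in Ham's F-12 with 10% heat-inactivated FBS. Intracellular Ca2+ changes were measured in duplicate with a FLIPR calcium kit on a fluorescence imaging plate reader. Alpha-linolenic acid served as the control agonist.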

Goto-Kakizaki (GK) rats [5] = assay: Oral glucose tolerance test in Goto-Kakizaki rats; type: in vivo, rat
In short: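 Male GK rats, 9–10 weeks old, were fasted overnight and grouped (n = 9–10) by fasting glucose and body weight. Vehicle or test compound was given orally, followed by oral glucose 1 g kg−1 60 min later. Blood was taken pre-dose, at −5 min, and at 5–180 min after glucose. Plasma glucose AUC covered −5 to 180 min and insulin AUC −5 to 60 min. Dunnett's test; means + SEM.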

mouse GPR40/FFAR1 = mouse GPR40/FFAR1 (Mus musculus, UniProt Q76JU9); assay: Intracellular calcium assay; type: cell-based
In short: (§1)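 CHO-DXB11 cells stably expressing human, mouse or rat GPR40/FFAR1 were grown in Ham's F-12 with 10% heat-inactivated FBS and penicillin/streptomycin in 96-well plates. Test compounds were dissolved in DMSO. Ca2+ increases were measured in duplicate (FLIPR kit, fluorescence imaging reader) and expressed as % of fasiglifam Emax. EC50 was obtained by sigmoidal curve fit; means ± SD of 6 assays.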

PPAR gamma = target: T2, PPAR gamma (Homo sapiens, UniProt P37231); assay: Nuclear receptor reporter activation assay; type: cell-based
T2 sequence (P37231 1-505): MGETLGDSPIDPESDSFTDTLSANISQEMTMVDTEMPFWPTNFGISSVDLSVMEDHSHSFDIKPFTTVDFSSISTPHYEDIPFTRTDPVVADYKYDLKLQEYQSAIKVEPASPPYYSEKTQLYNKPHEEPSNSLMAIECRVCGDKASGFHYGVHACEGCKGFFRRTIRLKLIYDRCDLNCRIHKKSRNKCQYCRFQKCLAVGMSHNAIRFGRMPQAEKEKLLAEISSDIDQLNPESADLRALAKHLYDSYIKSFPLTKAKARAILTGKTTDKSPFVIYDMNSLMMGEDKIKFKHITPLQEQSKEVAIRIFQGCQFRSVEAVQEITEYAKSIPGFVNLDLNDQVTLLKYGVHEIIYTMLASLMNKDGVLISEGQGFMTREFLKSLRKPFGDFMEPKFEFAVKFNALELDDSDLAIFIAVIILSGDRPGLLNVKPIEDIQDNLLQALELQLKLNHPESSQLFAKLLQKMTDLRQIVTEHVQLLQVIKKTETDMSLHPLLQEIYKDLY

Goto-Kakizaki (GK) rats [6] = assay: Chronic 5-week treatment in Goto-Kakizaki rats; type: in vivo, rat
rat GPR40/FFAR1 = rat GPR40/FFAR1 (Rattus norvegicus, UniProt Q8K3T4); assay: Intracellular calcium assay; type: cell-based
In short: as §1

human GPR40/FFAR1 = human GPR40/FFAR1 (Homo sapiens, UniProt O14842); assay: Intracellular calcium assay; type: cell-based
In short: as §1

human GPR119 = target: T3, human GPR119 (Homo sapiens, UniProt Q8TDV5); assay: cAMP reporter assay in CHO-K1 cells expressing human GPR119; type: cell-based
T3 sequence (Q8TDV5 1-335): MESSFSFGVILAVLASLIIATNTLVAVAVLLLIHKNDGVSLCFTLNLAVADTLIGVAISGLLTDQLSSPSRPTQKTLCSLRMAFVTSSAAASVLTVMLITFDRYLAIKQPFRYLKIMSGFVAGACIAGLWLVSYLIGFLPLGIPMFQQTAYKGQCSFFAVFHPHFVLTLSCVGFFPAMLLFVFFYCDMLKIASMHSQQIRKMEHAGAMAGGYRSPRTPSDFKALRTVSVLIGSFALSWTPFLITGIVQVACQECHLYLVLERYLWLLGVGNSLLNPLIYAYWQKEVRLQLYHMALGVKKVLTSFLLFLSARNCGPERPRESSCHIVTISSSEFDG
In short: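 CHO-K1 cells stably expressing human GPR119 were co-transfected with a Cre-luciferase reporter and a renilla luciferase control. Cells were incubated with test compound for 4 h, then lysed. Firefly and renilla luciferase activities were measured in duplicate by dual-luciferase chemiluminescence. AR231453 served as the control agonist.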

[7] = Pharmacokinetic study in rats; type: in vivo, male Sprague-Dawley rats; conditions: rat
In short: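 Male Sprague-Dawley rats, 7 weeks old, received 3 mg kg−1 intravenously in N,N-dimethylacetamide/PEG400/water (4/4/2). After overnight fasting, others received 0.3, 1, 3 or 10 mg kg−1 orally as a suspension in 1% Tween 80 with 0.5% carboxymethyl cellulose. Plasma levels were analysed by noncompartmental analysis, with bioavailability from AUC. n = 3 per group; mean (SD).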

Sprague-Dawley rats [8] = assay: Oral glucose tolerance test in Sprague-Dawley rats; type: in vivo, rat
In short: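 Male Sprague-Dawley rats, 7–8 weeks old, were fasted overnight and grouped by body weight (n = 10). Vehicle or test compound was given orally 60 min before oral glucose 1 g kg−1. Blood was sampled pre-dose, at −5 min, and at 5, 15, 30, 60 and 120 min. Plasma glucose was measured enzymatically and insulin by ultrasensitive rat insulin ELISA. AUCs covered −5 to 120 min (glucose) and −5 to 60 min (insulin). Dunnett's test; means + SEM.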

[9] = 1 mg·kg^−1 p.o., 15 min after glucose challenge
[10] = p.o. 60 min before glucose 1 g kg^−1, vs vehicle
[11] = male, Sprague-Dawley, plasma, iv, 3 mg/kg
[12] = male, Sprague-Dawley, plasma, po, 0.3 mg/kg
[13] = male, Sprague-Dawley, plasma, po, 1 mg/kg
[14] = male, Sprague-Dawley, plasma, po, 3 mg/kg
[15] = male, Sprague-Dawley, plasma, po, 10 mg/kg

Sequence of GPR40/FFAR1 (Q76JU9 whole entry): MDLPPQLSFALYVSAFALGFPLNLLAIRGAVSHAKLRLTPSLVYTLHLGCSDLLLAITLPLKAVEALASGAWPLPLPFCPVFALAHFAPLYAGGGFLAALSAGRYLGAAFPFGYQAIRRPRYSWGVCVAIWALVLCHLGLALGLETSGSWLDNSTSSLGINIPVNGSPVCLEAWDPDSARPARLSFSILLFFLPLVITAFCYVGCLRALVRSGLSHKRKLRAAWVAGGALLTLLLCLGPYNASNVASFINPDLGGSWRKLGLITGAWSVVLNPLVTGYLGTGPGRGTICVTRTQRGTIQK
Sequence of rat GPR40/FFAR1 (Q8K3T4 whole entry): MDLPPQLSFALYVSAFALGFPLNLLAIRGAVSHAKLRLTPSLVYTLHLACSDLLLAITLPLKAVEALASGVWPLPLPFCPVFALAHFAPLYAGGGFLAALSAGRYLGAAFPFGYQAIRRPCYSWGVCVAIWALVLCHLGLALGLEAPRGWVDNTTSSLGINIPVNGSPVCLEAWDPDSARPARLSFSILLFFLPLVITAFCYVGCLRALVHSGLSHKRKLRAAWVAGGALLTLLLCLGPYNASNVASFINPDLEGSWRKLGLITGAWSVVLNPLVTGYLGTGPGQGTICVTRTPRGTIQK
Sequence of mouse GPR40/FFAR1 (Q76JU9 whole entry): as the sequence (Q76JU9 whole entry) above
Sequence of human GPR40/FFAR1 (O14842 whole entry): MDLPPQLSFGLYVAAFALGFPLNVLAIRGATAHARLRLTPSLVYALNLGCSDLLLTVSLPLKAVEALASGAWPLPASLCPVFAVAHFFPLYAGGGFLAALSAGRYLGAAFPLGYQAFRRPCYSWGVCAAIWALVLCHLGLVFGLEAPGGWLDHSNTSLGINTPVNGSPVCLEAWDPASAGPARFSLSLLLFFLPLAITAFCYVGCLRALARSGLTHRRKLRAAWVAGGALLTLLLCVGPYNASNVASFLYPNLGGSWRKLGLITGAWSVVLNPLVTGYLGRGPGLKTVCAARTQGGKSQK

SMILES: COc1ccc(Cl)cc1C(=O)NCCc1ccc(S(=O)(=O)NC(=O)NC2CCCCC2)cc1 [glibenclamide, reference compound]
- fasting plasma glucose levels (Sprague-Dawley rats [1]; glibenclamide 10 mg·kg^−1 p.o.): significantly reduced the fasting plasma glucose levels

SMILES: [Cl-].[K+] [KCl, reference compound]
- insulin secretion in low glucose (rat primary islets; KCl positive control, 2 mmol·L^−1 glucose): significantly potentiated insulin secretion
- insulin secretion in high glucose (rat primary islets; KCl positive control, 16 mmol·L^−1 glucose): significantly potentiated insulin secretion

- EC50 (GPR40/FFAR1): 29000 nM
- caspase 3/7 activity ([2]; 300 μmol·L^−1 with 0.5% BSA): induced caspase 3/7 activity
SMILES: CCCCCCCCCCCCCCCC(=O)O [palmitic acid, reference compound]

SMILES: Cc1cc(OCCCS(C)(=O)=O)cc(C)c1-c1cccc(COc2ccc3c(c2)OC[C@H]3CC(=O)O)c1 [fasiglifam]
- glucose-lowering effect ([3]; T2DM patients, ref Burant et al. 2012, Kaku et al. 2013): glucose‐lowering effect
- hepatotoxicity (liver enzyme levels) ([3]; clinical, ref Kaku et al. 2015): increased liver enzyme levels
- clinical parameters of glucose homeostasis ([3]; healthy human adults, ref Leifke et al. 2012): did not affect clinical parameters of glucose homeostasis
- safety and tolerability ([3]; healthy volunteers, ref Naik et al. 2012): safe and well tolerated
- pancreatic toxicity [4]: does not cause pancreatic toxicity

- hGPR120 activation (at 3 nmol·L^−1) (human GPR120/FFAR4; at 3 nmol·L^−1 as printed): 4%
- agonistic activity in GPR120/FFAR4-expressing cells (human GPR120/FFAR4; at 3 μmol·L^−1): did not show any agonistic activities
- EC50 (GPR40/FFAR1): 210 nM
- EC50 (mouse GPR40/FFAR1): 25 ± 4 nM
- PPAR gamma activation (at 3 nmol·L^−1) (PPAR gamma; at 3 nmol·L^−1 as printed): 1%
- agonistic activity in PPAR gamma-expressing cells (PPAR gamma; at 3 μmol·L^−1): did not show any agonistic activities
- caspase 3/7 activity ([2]; even at 10 μmol·L^−1 with 0.5% BSA): did not induce caspase 3/7 activity
- EC50 (rat GPR40/FFAR1): 27 ± 3 nM
- EC50 (human GPR40/FFAR1): 35 ± 6 nM
- hGPR119 activation (at 3 nmol·L^−1) (human GPR119; at 3 nmol·L^−1 as printed): 1%
- agonistic activity in GPR119-expressing cells (human GPR119; at 3 μmol·L^−1): did not show any agonistic activities
- AUC(0-inf) [7, 11]: 8960 ng·h/mL
- Vd [7, 11]: 0.584 L/kg
- clearance [7, 11]: 5.62 mL/min/kg
- half-life [7, 11]: 1.92 h
- AUC(0-inf) [7, 12]: 511 ng·h/mL
- Cmax [7, 12]: 102 ng/mL
- Tmax [7, 12]: 0.83 h
- bioavailability [7, 12]: 57%
- half-life [7, 12]: 2.48 h
- AUC(0-inf) [7, 13]: 1450 ng·h/mL
- Cmax [7, 13]: 264 ng/mL
- Tmax [7, 13]: 2.67 h
- bioavailability [7, 13]: 49%
- half-life [7, 13]: 2.1 h
- AUC(0-inf) [7, 14]: 4710 ng·h/mL
- Cmax [7, 14]: 755 ng/mL
- Tmax [7, 14]: 4 h
- bioavailability [7, 14]: 53%
- half-life [7, 14]: 2.13 h
- AUC(0-inf) [7, 15]: 8430 ng·h/mL
- Cmax [7, 15]: 1130 ng/mL
- Tmax [7, 15]: 5.33 h
- bioavailability [7, 15]: 28%
- half-life [7, 15]: 2.08 h
- time at which plasma concentrations reached maximum values ([7]; p.o., all tested doses (0.3-10 mg·kg^−1)): 0.83 to 5.33 h
SMILES: Cc1cc(OCCCS(C)(=O)=O)cc(C)c1-c1cccc(COc2ccc(-c3cc(O)n[s+]3[O-])cc2)c1 [MR1704, (R)‐5‐[4‐[3‐[2,6‐Dimethyl‐4‐[3‐(methylsulphonyl)propoxy]‐phenyl]benzyloxy]phenyl]‐isothiazol‐3‐ol 1‐oxide]
- AUC of glucose levels during OGTT (Goto-Kakizaki (GK) rats [5]; 1 mg·kg^−1 p.o.): significant reduction in the AUC of glucose levels
- plasma insulin secretion during OGTT (Goto-Kakizaki (GK) rats [5]; [9]): significantly enhanced plasma insulin secretion
- plasma glucose excursion during OGTT (Goto-Kakizaki (GK) rats [5]; [10]): reduced plasma glucose excursion
- fasting plasma glucose levels (Sprague-Dawley rats [1]; even at 300 mg·kg^−1 p.o., 1 to 12 h after dosing): did not reduce the fasting plasma glucose levels
- glycated hemoglobin (HbA1c) levels, effect in words (Goto-Kakizaki (GK) rats [6]; 3 mg·kg^−1 p.o. once daily, after 5 weeks): significantly reduced glycated hemoglobin (HbA1c) levels
- pancreatic insulin content (Goto-Kakizaki (GK) rats [6]; after 5-week treatment, vs vehicle): without reducing pancreatic insulin content; also recorded: No significant difference was observed
- nonfasting glucose levels (Goto-Kakizaki (GK) rats [6]; at least 1 mg·kg^−1 p.o. once daily, 5 weeks): reduced nonfasting glucose levels
- body weight gain (Goto-Kakizaki (GK) rats [6]; once daily p.o., 5 weeks, vs vehicle-treated group): comparable body weight gain
- insulin secretion in low glucose (rat primary islets; MR1704 3 μmol·L^−1, 2 mmol·L^−1 glucose): but not low glucose conditions
- insulin secretion in high glucose (rat primary islets; MR1704 3 μmol·L^−1, 16 mmol·L^−1 glucose): markedly potentiated insulin secretion in high glucose
- AUC of glucose levels during OGTT (Sprague-Dawley rats [8]; 1 mg·kg^−1 p.o.): significant reduction in the AUC of glucose levels
- plasma insulin secretion during OGTT (Sprague-Dawley rats [8]; [9]): significantly enhanced
- plasma glucose excursion during OGTT (Sprague-Dawley rats [8]; [10]): reduced plasma glucose excursion
